# Reference: the RNAGym collection of RNA variant scans (doi:10.1126/science.aae0568)
# This sample holds only a part of the variants without activity.
# B1: tRNA (parent)
# chain: GUUCCGUUGGCGUAAUGGUAACGCGUCUCCCUCCUAAGGAGAAGACUGCGGGUUCGAGUCCCGUACGGAACG
# Variants of: B1
# Test: yeast fitness relative to wild type (ratio to wild type); higher = fitter; tRNA-Arg(CCU), competitive growth, 37 C, YPD
# Outline: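 A pool of Saccharomyces cerevisiae strains, each with a tRNA-Arg(CCU) gene variant at the native genomic locus, was competed in YPD at 37°C for 24 hours across six parallel replicates. The variants had been chemically synthesised at a 3% per-site mutation rate over 69 sites, and gene amplicons before and after competition were read by 100-nucleotide paired-end sequencing. Darwinian fitness relative to wild type rested on changes in genotype frequencies. Genotypes required ≥ 100 starting reads, and estimates < 0.5 were set to 0.5.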
row,Variant,yeast fitness
1,G10A C62U A70U,0.531
2,C4A G10A U28A C55G,≤ 0.5
3,C34U A37U A45U A57G C61U A70G,≤ 0.5
4,A36G A45C U47C G48A,≤ 0.5
5,U3C U13C U16A A45G C61A U64C,≤ 0.5
6,C11G C29U C30U U54A,≤ 0.5
7,U19C G52C,0.562
8,C5G U8A A36U A42G G50A A57G,≤ 0.5
9,U8C A14G C49U C61U,≤ 0.5
10,C22G A42C A65U G67A,≤ 0.5
11,A15C C27U G58C,0.599
12,C5A C30G C31G A65C,≤ 0.5
13,G12C C22G C29A A43G,≤ 0.5
14,C4G G41C,0.834
15,C4A G25C U26A C61A,≤ 0.5
16,A21C C34G G41C G67C,0.653
17,A20U U35A G44C,≤ 0.5
18,G23C C31G G44C U47A A69C,≤ 0.5
19,A15G C29A,0.558
20,C29G A43C G51C A57C,≤ 0.5
21,C11A U64C,0.638
22,U3C C4G A20G A43G,≤ 0.5
23,U3A A45C C62G,≤ 0.5
24,C24U C60G A65U,≤ 0.5

row,Variant,yeast fitness
1,A21G G39A A70G,0.872
2,U8G A15U,≤ 0.5
3,U8C U32A U47A G56C,0.944
4,C27A A45C C49A C61U,≤ 0.5
5,U7C C30G U54C C61G,≤ 0.5
6,A37U G52A A57C C60A,≤ 0.5
7,A37C G38A,0.636
8,C49U U59A C61A,≤ 0.5
9,G17C A42G,0.528
10,C31U U59A C60G,0.516
11,C31U C34A A45U C61U,≤ 0.5
12,C5A C27A U28G,0.617
13,C22G G50A U59C,≤ 0.5
14,C11U A57G C61U,≤ 0.5
15,U3G A14U G48C C49U C61A,≤ 0.5
16,C46A A57G C61U,0.704
17,A20G C33U A40G C62G A70U,≤ 0.5
18,U3G A20G A45G,0.75
19,C29G G56A C61U,≤ 0.5
20,U26A C34G,0.618
21,U3C G67C,0.783
22,G44A C49A,0.635
23,U7A C49G,0.779
24,A14C C31G A37U G39C A42C,≤ 0.5

row,Variant,yeast fitness
1,U7A C55U G67C,≤ 0.5
2,C11A U13A A20U G63A A65U,≤ 0.5
3,G9A C31U C60G C61U G63A,≤ 0.5
4,C34G G38C A69U,0.5
5,C4A G17C C49U C62G,≤ 0.5
6,A45C G48C,0.833
7,C22U A42G C61U,0.612
8,U59A C61U,0.711
9,C31G A45U C62U,0.876
10,C4A C22U U28C,≤ 0.5
11,G25A U47C,0.93
12,G12A A21G,1.04
13,G6A C11U,0.801
14,G6A C33G C34G,≤ 0.5
15,A14G C33G,≤ 0.5
16,C5A G39A C49U G67A,≤ 0.5
17,A20U C34U A40U,≤ 0.5
18,A14G A20C C31U C46G,≤ 0.5
19,G51A A57C U59C,≤ 0.5
20,G44A G67C,0.71
21,C29G A43C G67C,0.654
22,A14C C49G U54C G63A,≤ 0.5
23,G9C C29U A36U G63A G67A,≤ 0.5
24,G23A G63C,0.613

row,Variant,yeast fitness
1,C5U G51C A57C,≤ 0.5
2,A21C G51A,0.658
3,U3C A15G G23A C60U G68C,≤ 0.5
4,G39C U64C,0.959
5,U3A C4U U7A C24U A42U G58A C62U G63A,≤ 0.5
6,G18A U19A C61G,≤ 0.5
7,C30U C34G U59C,≤ 0.5
8,C34G U47C,0.599
9,G44A C60U,0.798
10,A20G C27U,1.1
11,U3G C4G G6C C29A A36C G52C,≤ 0.5
12,A36G C49U C61U,0.654
13,C24G G48A G68A,≤ 0.5
14,C4U C31U A37C C66U A69U,≤ 0.5
15,A20C A43C A57C,≤ 0.5
16,U3G C30A C31G,0.669
17,U35A C61U,0.765
18,A21G G23A C27G C61U A69C,≤ 0.5
19,A21U C22G G51C,≤ 0.5
20,C22U C24U C46U,0.654
21,G17A U32C A40G A65C,≤ 0.5
22,U2C U8C,0.965
23,G9A C49U G68A,0.668
24,U3C C11A C27G C33A,0.579

row,Variant,yeast fitness
1,C30G C33A,0.563
2,C5G G17A G38A A40G A69U,≤ 0.5
3,C24G C60A G67A,0.693
4,C29G U32C C34U G56A,0.667
5,U8C C31U C49U U54C,≤ 0.5
6,G12A G23C C24A G25A,≤ 0.5
7,C4G C5U C11A C46A U47A U53A,0.566
8,G6C A20G C61G,≤ 0.5
9,C30U C49A G52A C61G A70U,≤ 0.5
10,U32A G52A,≤ 0.5
11,G6C A15G C22A C29G A37C,≤ 0.5
12,C4U U26G C29U A65U,≤ 0.5
13,U13A C61U A65G,0.71
14,G12A G18U G39A,≤ 0.5
15,C27G C31U,0.772
16,U3C U8A U13C,≤ 0.5
17,U16G C24U G44A C46G,≤ 0.5
18,G25U C27A G41A C62U,≤ 0.5
19,C5A C31U U35C A69U,0.539
20,C11U G23C,0.757
21,U13A G17A,0.764
22,C5U U28A C62G,≤ 0.5
23,A40G A57G,0.969
24,A14U C24G A57C A65G,≤ 0.5

row,Variant,yeast fitness
1,G6A G17C G51A,≤ 0.5
2,A42G G52C C66U G68A,≤ 0.5
3,C27G U32A G39A,0.572
4,G12C A20C C34G U54G,≤ 0.5
5,C34U A45U C66U,0.57
6,C4U U26A A37C A42C C49U G56A,≤ 0.5
7,C33G A42G G44A U64C,≤ 0.5
8,G9C A14U C24G U35G C61G G68C,≤ 0.5
9,C11A U26A,0.687
10,A14C C27G C46G A57C A70C,≤ 0.5
11,U3A U8A,0.723
12,U7A C22G G38C C60U,≤ 0.5
13,C4A G10C G58A,0.713
14,G17C G52C C61A C66G,0.637
15,C24A A37G A57G G63A A65G,≤ 0.5
16,A43C C49U C62G,0.561
17,U8A C61A G67A,0.528
18,C5U A20U A70U,0.842
19,C33G C34A A43G C61U A65C,≤ 0.5
20,A43U A69G,0.886
21,G6C C11U C31G A36G G48C G67C,≤ 0.5
22,G10C G23A U35A A40U A42U C55G,≤ 0.5
23,C46U U47G,0.823
24,A42U U47C,0.939

row,Variant,yeast fitness
1,C31G C34U C46U G56A C62U,≤ 0.5
2,G9A U19C,0.983
3,C31U A40C,0.937
4,G25A A43G,0.949
5,G12A C29A A42U,0.616
6,G12C A20U G25A,≤ 0.5
7,U26C C29G,0.735
8,U19C A21C C33U C61A A70C,≤ 0.5
9,A14G G44A G67C,≤ 0.5
10,G44A U54C C61U A69C,0.627
11,G23C A40G,0.639
12,C11A A37U U54C,0.678
13,A14G U35C C62G A65G,0.635
14,C29A C30U A36U A70C,≤ 0.5
15,G12A C22G A57C,0.549
16,G9A G48A A69U,1.07
17,U16G U19C U28C,0.986
18,A40C C46U G52C,≤ 0.5
19,C49A G67A,0.579
20,U19C C31G C49U,0.736
21,C5U U13G C27U C29A A36U A40C G52C,≤ 0.5
22,A20G U35C G56C G68C,≤ 0.5
23,C4U G51C U59G,0.557
